ChEMBL document CHEMBL4765301, “Discovery of novel TNNI3K inhibitor suppresses pyroptosis and apoptosis in murine myocardial infarction injury” (Eur J Med Chem, 2020)
Activity calls are given as the source filed them.

Columns and labels:
[1] = target: T1, Serine/threonine-protein kinase TNNI3K (Rattus norvegicus) (UniProt Q7TQP6); assay: Inhibition of TNNI3K in rat H9c2 cells assessed as reduction in p38 phosphorylation at 0.5 to 1 uM by Western blot analysis; assay type: cell-based; conditions: dose 0.5-1 µM
T1 sequence (whole entry): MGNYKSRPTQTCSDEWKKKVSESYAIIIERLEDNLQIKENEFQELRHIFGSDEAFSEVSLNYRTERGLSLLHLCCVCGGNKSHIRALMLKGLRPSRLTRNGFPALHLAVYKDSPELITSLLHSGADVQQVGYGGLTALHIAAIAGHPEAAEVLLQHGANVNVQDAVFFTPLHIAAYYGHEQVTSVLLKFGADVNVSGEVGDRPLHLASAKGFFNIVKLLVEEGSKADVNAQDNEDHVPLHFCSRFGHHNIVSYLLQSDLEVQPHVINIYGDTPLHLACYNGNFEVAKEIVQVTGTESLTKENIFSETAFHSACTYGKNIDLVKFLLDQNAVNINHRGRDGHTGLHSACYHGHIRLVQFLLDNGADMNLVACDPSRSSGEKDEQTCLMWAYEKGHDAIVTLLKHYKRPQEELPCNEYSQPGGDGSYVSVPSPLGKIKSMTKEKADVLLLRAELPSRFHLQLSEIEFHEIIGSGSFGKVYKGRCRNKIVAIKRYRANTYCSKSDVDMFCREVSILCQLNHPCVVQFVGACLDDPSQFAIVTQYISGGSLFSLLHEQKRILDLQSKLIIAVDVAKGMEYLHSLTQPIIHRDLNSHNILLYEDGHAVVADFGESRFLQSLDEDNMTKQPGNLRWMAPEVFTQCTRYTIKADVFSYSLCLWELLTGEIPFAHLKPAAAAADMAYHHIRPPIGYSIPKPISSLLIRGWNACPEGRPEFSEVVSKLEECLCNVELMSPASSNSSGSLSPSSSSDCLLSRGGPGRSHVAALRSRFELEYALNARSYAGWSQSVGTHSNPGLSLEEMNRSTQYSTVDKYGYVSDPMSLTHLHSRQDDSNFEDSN
In short: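 H9c2 cells under OGD were treated with saline or 0.5 or 1.0 µM inhibitor. Cells were trypsinised, washed in cold PBS, lysed in RIPA with sonication and centrifuged 30 min. Total protein was quantified and separated by SDS-PAGE, then transferred to PVDF. Blots were probed with primary and secondary antibodies and detected by ECL.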

Mus musculus [2] = assay: Cardioprotective activity in C57BL/6 mouse model of myocardial infarction assessed as reduction in infarct area at 25 mg/kg, ip administered for 28 days and measured on day 28 by TTC staining based fluorescence microscopy; assay type: functional, organism-based; conditions: time 28.0 day
In short: (§1)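 Male C57BL/6 mice (5-6 weeks); MI by permanent LAD ligation under ip ketamine (100mg/kg)/xylazine (10mg/kg) with ventilation; sham group operated without LAD occlusion. Post-MI mice randomised to sham, normal saline or inhibitor groups (n=4); 25 mg/kg given ip every two days. Hearts assessed after 28 days: TTC staining (infarct yellow-white, viable red), Masson's trichrome (blue collagen) and H&E.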

Mus musculus [3] = assay: Cardioprotective activity in C57BL/6 mouse model of myocardial infarction assessed as reduction in collagen deposition at 25 mg/kg, ip administered for 28 days and measured on day 28 by […] staining based fluorescence microscopy; assay type: functional, organism-based; conditions: time 28.0 day; in short: as §1
Mus musculus [4] = assay: Cardioprotective activity in C57BL/6 mouse model of myocardial infarction assessed as reduction in scar tissue at 25 mg/kg, ip administered for 28 days and measured on day 28 by masson staining based fluorescence microscopy; assay type: functional, organism-based; conditions: time 28.0 day
In short: (§2)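 MI made in male C57BL/6 mice (5-6 weeks) by permanent LAD ligation under ip ketamine (100mg/kg)/xylazine (10mg/kg), ventilated. Groups: sham, saline (NS), inhibitor 25 mg/kg ip every two days, n=4. Hearts examined after 28 days; TTC, Masson's trichrome and H&E staining of sections for infarct, collagen/scar, LV inflammatory cells and dilatation.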

Mus musculus [5] = assay: Cardioprotective activity in C57BL/6 mouse model of myocardial infarction assessed as reduction in ventricular dilatation at 25 mg/kg, ip administered for 28 days and measured on day 28 by H and E staining based fluorescence microscopy; assay type: functional, organism-based; conditions: time 28.0 day; in short: as §2
Mus musculus [6] = assay: In vivo inhibition of TNNI3K in C57BL/6 mouse assessed as p38 phosphorylation at 25 mg/kg, ip administered for 28 days and measured on day 28 by immunohistochemical staining based fluorescence microscopy; assay type: functional, organism-based; conditions: time 28.0 day
In short: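 Male C57BL/6 mice (5-6 weeks) with LAD-ligation MI; sham, saline or 25 mg/kg ip every two days, n=4, 28 days. Heart sections given EDTA (pH 8.0) or citrate (pH 6.0) microwave antigen retrieval, then primary antibody 30-40 min at 37°C. Detection by HRP polymer secondary with DAB (IHC) or fluorescent secondary (IF). Positive cells were quantified.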

[7] = target: T1, Serine/threonine-protein kinase TNNI3K (Rattus norvegicus); assay: Inhibition of TNNI3K in rat H9c2 cells assessed as reduction in p38 phosphorylation at 0.5 to 1 uM by Western blot analysis; conditions: dose 0.5-1 µM

CN(C)CCCN1CCc2c(sc3ncnc(Nc4ccc(N(C)C)c(NC(=O)c5ccco5)c4)c23)C1
active: inhibition [1] | Activity (Mus musculus [2]) | Activity (Mus musculus [3]) | Activity (Mus musculus [4]) | Activity (Mus musculus [5]) | inhibition (Mus musculus [6]) | inhibition [7]
